Reference: ChEMBL document CHEMBL1133594, “Structure-function studies on the new growth hormone-releasing peptide, ghrelin: minimal sequence of ghrelin necessary for activation of growth hormone secretagogue receptor 1a” (J Med Chem, 2000)
Residues, ends and D or L forms follow the SMILES beside them. *: point of attachment. Octanoyl = CCCCCCCC(=O)*

Experiments:
[1] = target: Growth hormone secretagogue receptor type 1 (Homo sapiens, UniProt Q92847); assay: Binding affinity to cloned human growth hormone secretagogue receptor type 1 in a competitive binding assay with [35S]MK-0677 as a radiolabeled ligand
Sequence of Growth hormone secretagogue receptor type 1 (Q92847 whole entry): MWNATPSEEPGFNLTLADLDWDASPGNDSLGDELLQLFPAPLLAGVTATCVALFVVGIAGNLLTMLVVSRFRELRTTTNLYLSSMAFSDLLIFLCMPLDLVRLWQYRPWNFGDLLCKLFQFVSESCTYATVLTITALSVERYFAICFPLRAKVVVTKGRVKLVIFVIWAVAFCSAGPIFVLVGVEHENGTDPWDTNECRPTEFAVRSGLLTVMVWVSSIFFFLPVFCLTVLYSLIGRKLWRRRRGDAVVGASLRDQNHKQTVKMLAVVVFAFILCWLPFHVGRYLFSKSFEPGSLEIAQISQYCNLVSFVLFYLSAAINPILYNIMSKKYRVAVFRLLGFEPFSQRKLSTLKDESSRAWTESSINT
Procedure, shortened: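 Competition filter binding on crude membranes from HEK293-aequorin stable cells expressing hGHSR1a, 4 µg membrane protein/well. Bound membranes were filtered on 0.5% polyethylenimine-prewet GF/C filters, washed 8 times and counted by scintillation.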

HEK293 [2] = assay: Effective dose measuring intracellular calcium elevation in HEK293 cells; type: functional, cell-based; conditions: Homo sapiens
Procedure, shortened: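 Apo-aequorin was charged 1 h with 10 µM coelenterazine and 300 µM reduced glutathione in ECB buffer, pH 7.4. 5 × 10^4 cells were injected onto peptide and light integrated over 30 s, then Triton X-100 lysis (0.1% final) read over 10 s. Fractional response = challenge/total luminescence.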

HEK293 [3] = assay: Percent activation at 10 uM relative to ghrelin to measure intracellular calcium elevation in HEK293 cells; type: functional, Homo sapiens

IC50 [1] [nM]	Structure (SMILES)	EC50 (HEK293 [2]) [nM]	Activation (HEK293 [3]) [%]
9.6	CCCCCCCC(=O)OC[C@H](NC(=O)[C@H](CO)NC(=O)CN)C(=O)N[C@@H](Cc1ccccc1)C(=O)N[C@@H](CC(C)C)C(=O)N[C@@H](CO)C(=O)N1CCC[C@H]1C(=O)N[C@@H](CCC(=O)O)C(=O)N[C@@H](Cc1c[nH]cn1)C(=O)N[C@@H](CCC(N)=O)C(=O)N[C@@H](CCCN=C(N)N)C(=O)N[C@H](C(=O)N[C@@H](CCC(N)=O)C(=O)N[C@@H](CCC(N)=O)C(=O)O)C(C)C [listing 1 of 2 here]	17	
	CCCCCCCC(=O)OC[C@H](NC(=O)[C@H](CO)NC(=O)CN)C(=O)N[C@@H](Cc1ccccc1)C(=O)N[C@@H](CC(C)C)C(=O)N[C@@H](CO)C(=O)N1CCC[C@H]1C(=O)N[C@@H](CCC(=O)O)C(=O)N[C@@H](Cc1c[nH]cn1)C(=O)N[C@@H](CCC(N)=O)C(=O)N[C@@H](CCCN=C(N)N)C(=O)N[C@H](C(=O)N[C@@H](CCC(N)=O)C(=O)N[C@@H](CCC(N)=O)C(=O)O)C(C)C [listing 2 of 2 here]		97
8	CCCCCCCC(=O)NC[C@H](NC(=O)[C@H](CO)NC(=O)CN)C(=O)N[C@@H](Cc1ccccc1)C(=O)N[C@@H](CC(C)C)C(=O)N[C@@H](CO)C(=O)N1CCC[C@H]1C(=O)N[C@@H](CCC(=O)O)C(=O)N[C@@H](Cc1c[nH]cn1)C(=O)N[C@@H](CCC(N)=O)C(=O)N[C@@H](CCCNC(=N)N)C(=O)N[C@H](C(=O)N[C@@H](CCC(N)=O)C(=O)N[C@@H](CCC(N)=O)C(=O)O)C(C)C [listing 1 of 2 here]	38	
	CCCCCCCC(=O)NC[C@H](NC(=O)[C@H](CO)NC(=O)CN)C(=O)N[C@@H](Cc1ccccc1)C(=O)N[C@@H](CC(C)C)C(=O)N[C@@H](CO)C(=O)N1CCC[C@H]1C(=O)N[C@@H](CCC(=O)O)C(=O)N[C@@H](Cc1c[nH]cn1)C(=O)N[C@@H](CCC(N)=O)C(=O)N[C@@H](CCCNC(=N)N)C(=O)N[C@H](C(=O)N[C@@H](CCC(N)=O)C(=O)N[C@@H](CCC(N)=O)C(=O)O)C(C)C [listing 2 of 2 here]		102
	CCCCCCCC(=O)OC[C@H](NC(=O)[C@H](CO)NC(=O)CN)C(=O)N[C@@H](Cc1ccccc1)C(=O)N[C@@H](CC(C)C)C(=O)N[C@@H](CO)C(=O)N1CCC[C@H]1C(=O)N[C@@H](CCC(=O)O)C(=O)N[C@@H](Cc1cnc[nH]1)C(=O)N[C@@H](CCC(N)=O)C(=O)N[C@@H](CCCNC(=N)N)C(=O)N[C@H](C(=O)N[C@@H](CCC(N)=O)C(=O)N[C@@H](CCC(N)=O)C(=O)N[C@@H](CCCNC(=N)N)C(=O)N[C@@H](CCCCN)C(=O)N[C@@H](CCC(=O)O)C(=O)N[C@@H](CO)C(=O)N[C@@H](CCCCN)C(=O)N[C@@H](CCCCN)C(=O)N1CCC[C@H]1C(=O)N1CCC[C@H]1C(=O)N[C@@H](C)C(=O)N[C@@H](CCCCN)C(=O)N[C@@H](CC(C)C)C(=O)N[C@@H](CCC(N)=O)C(=O)N1CCC[C@H]1C(=O)N[C@@H](CCCNC(=N)N)C(=O)O)C(C)C		100
	CC(C)C[C@H](NC(=O)[C@H](CCCCN)NC(=O)[C@H](C)NC(=O)[C@@H]1CCCN1C(=O)[C@@H]1CCCN1C(=O)[C@H](CCCCN)NC(=O)[C@H](CCCCN)NC(=O)[C@H](CO)NC(=O)[C@H](CCC(=O)O)NC(=O)[C@H](CCCCN)NC(=O)[C@H](CCCNC(=N)N)NC(=O)[C@H](CCC(N)=O)NC(=O)[C@H](CCC(N)=O)NC(=O)[C@@H](NC(=O)[C@H](CCCNC(=N)N)NC(=O)[C@H](CCC(N)=O)NC(=O)[C@H](Cc1cnc[nH]1)NC(=O)[C@H](CCC(=O)O)NC(=O)[C@@H]1CCCN1C(=O)[C@H](CO)NC(=O)[C@H](CC(C)C)NC(=O)[C@H](Cc1ccccc1)NC(=O)[C@H](CO)NC(=O)[C@H](CO)NC(=O)CN)C(C)C)C(=O)N[C@@H](CCC(N)=O)C(=O)N1CCC[C@H]1C(=O)N[C@@H](CCCNC(=N)N)C(=O)O	> 10000	41
0.42	CCCCCCCC(=O)NC[C@H](NC(=O)[C@H](CO)NC(=O)CN)C(=O)N[C@@H](Cc1ccccc1)C(=O)N[C@@H](CC(C)C)C(=O)N[C@@H](CO)C(=O)N1CCC[C@H]1C(=O)N[C@@H](CCC(=O)O)C(=O)N[C@@H](Cc1cnc[nH]1)C(=O)N[C@@H](CCC(N)=O)C(=O)N[C@@H](CCCNC(=N)N)C(=O)N[C@H](C(=O)N[C@@H](CCC(N)=O)C(=O)N[C@@H](CCC(N)=O)C(=O)N[C@@H](CCCNC(=N)N)C(=O)N[C@@H](CCCCN)C(=O)N[C@@H](CCC(=O)O)C(=O)N[C@@H](CO)C(=O)N[C@@H](CCCCN)C(=O)N[C@@H](CCCCN)C(=O)N1CCC[C@H]1C(=O)N1CCC[C@H]1C(=O)N[C@@H](C)C(=O)N[C@@H](CCCCN)C(=O)N[C@@H](CC(C)C)C(=O)N[C@@H](CCC(N)=O)C(=O)N1CCC[C@H]1C(=O)N[C@@H](CCCNC(=N)N)C(=O)O)C(C)C	31	105
	CC(C)C[C@H](NC(=O)[C@H](CCCCN)NC(=O)[C@H](C)NC(=O)[C@@H]1CCCN1C(=O)[C@@H]1CCCN1C(=O)[C@H](CCCCN)NC(=O)[C@H](CCCCN)NC(=O)[C@H](CO)NC(=O)[C@H](CCC(=O)O)NC(=O)[C@H](CCCCN)NC(=O)[C@H](CCCNC(=N)N)NC(=O)[C@H](CCC(N)=O)NC(=O)[C@H](CCC(N)=O)NC(=O)[C@@H](NC(=O)[C@H](CCCNC(=N)N)NC(=O)[C@H](CCC(N)=O)NC(=O)[C@H](Cc1cnc[nH]1)NC(=O)[C@H](CCC(=O)O)NC(=O)[C@@H]1CCCN1C(=O)[C@H](CO)NC(=O)[C@H](CC(C)C)NC(=O)[C@H](Cc1ccccc1)NC(=O)[C@H](COC(=O)CC12CC3CC(CC(C3)C1)C2)NC(=O)[C@H](CO)NC(=O)CN)C(C)C)C(=O)N[C@@H](CCC(N)=O)C(=O)N1CCC[C@H]1C(=O)N[C@@H](CCCNC(=N)N)C(=O)O		95
> 10000	CCCCCCCC(=O)OC[C@H](NC(C)=O)C(=O)N[C@@H](Cc1ccccc1)C(=O)N[C@@H](CC(C)C)C(N)=O (Ac-Ser(Octanoyl)-Phe-Leu-NH2)	2500	29
> 10000	CCCCCCCC(=O)OC[C@H](NC(=O)[C@H](CO)NC(C)=O)C(=O)N[C@@H](Cc1ccccc1)C(N)=O (Ac-Ser-Ser(Octanoyl)-Phe-NH2)	> 10000	28
	CCCCCCCC(=O)OC[C@H](NC(=O)[C@H](CO)NC(=O)CN)C(=O)N[C@@H](Cc1ccccc1)C(N)=O (H-GSS(Octanoyl)F-NH2)	72	91
	CCCCCCCC(=O)OC[C@H](NC(=O)[C@H](CO)NC(=O)CN)C(=O)N[C@@H](Cc1ccccc1)C(=O)N[C@@H](CC(C)C)C(N)=O (H-GSS(Octanoyl)FL-NH2)	11.5	11.5
0.77	CCCCCCCC(=O)OC[C@H](NC(=O)[C@H](CO)NC(=O)CN)C(=O)N[C@@H](Cc1ccccc1)C(=O)N[C@@H](CC(C)C)C(=O)N[C@@H](CO)C(=O)N1CCC[C@H]1C(=O)N[C@@H](CCC(=O)O)C(=O)N[C@@H](Cc1c[nH]cn1)C(=O)N[C@@H](CCC(N)=O)C(=O)N[C@@H](CCCNC(=N)N)C(=O)N[C@H](C(=O)N[C@@H](CCC(N)=O)C(=O)N[C@@H](CCC(N)=O)C(=O)N[C@@H](CCCNC(=N)N)C(=O)N[C@@H](CCCCN)C(=O)N[C@@H](CCC(=O)O)C(=O)N[C@@H](CO)C(N)=O)C(C)C (H-GSS(Octanoyl)FLSPEHQRVQQRKES-NH2) [listing 1 of 2 here]	22	
	CCCCCCCC(=O)OC[C@H](NC(=O)[C@H](CO)NC(=O)CN)C(=O)N[C@@H](Cc1ccccc1)C(=O)N[C@@H](CC(C)C)C(=O)N[C@@H](CO)C(=O)N1CCC[C@H]1C(=O)N[C@@H](CCC(=O)O)C(=O)N[C@@H](Cc1c[nH]cn1)C(=O)N[C@@H](CCC(N)=O)C(=O)N[C@@H](CCCNC(=N)N)C(=O)N[C@H](C(=O)N[C@@H](CCC(N)=O)C(=O)N[C@@H](CCC(N)=O)C(=O)N[C@@H](CCCNC(=N)N)C(=O)N[C@@H](CCCCN)C(=O)N[C@@H](CCC(=O)O)C(=O)N[C@@H](CO)C(N)=O)C(C)C (H-GSS(Octanoyl)FLSPEHQRVQQRKES-NH2) [listing 2 of 2 here]		92
	CCCCCCCC(=O)OC[C@H](NC(=O)[C@H](CO)NC(=O)CN)C(=O)N[C@@H](Cc1ccccc1)C(=O)N[C@@H](CC(C)C)C(=O)N[C@@H](CO)C(=O)N1CCC[C@H]1C(=O)N[C@@H](CCC(=O)O)C(=O)N[C@@H](Cc1c[nH]cn1)C(=O)N[C@@H](CCC(N)=O)C(=O)N[C@@H](CCCN=C(N)N)C(=O)N[C@H](C(=O)N[C@@H](CCC(N)=O)C(=O)N[C@@H](CCC(N)=O)C(=O)N[C@@H](CCCN=C(N)N)C(=O)N[C@@H](CCCCN)C(=O)N[C@@H](CCC(=O)O)C(=O)N[C@@H](CO)C(=O)N[C@@H](CCCCN)C(=O)N[C@@H](CCCCN)C(=O)N1CCC[C@H]1C(=O)N1CCC[C@H]1C(=O)N[C@@H](C)C(N)=O)C(C)C (H-GSS(Octanoyl)FLSPEHQRVQQRKESKKPPA-NH2)	15	100
> 10000	CCCCCCCC(=O)OC[C@H](NC(=O)[C@H](CO)NC(=O)CN)C(N)=O (H-Gly-Ser-Ser(Octanoyl)-NH2)	> 10000	28

Structure (SMILES)	IC50 [1] [nM]	EC50 (HEK293 [2]) [nM]	Activation (HEK293 [3]) [%]
CCCCCCCC(=O)OC[C@H](NC(=O)[C@H](CO)NC(C)=O)C(=O)N[C@@H](Cc1ccccc1)C(=O)N[C@@H](CC(C)C)C(N)=O (Ac-SS(Octanoyl)FL-NH2)	> 2000	1150	30
